From PubChem BioAssay
KCNQ1 pot: potentiators or activators of human KCNQ1 potassium channel. P51787. CHO-K1 KCNQ1, thallium flux FluxOR fluorescence; hits give high values. B-score at 10 µM. 310,000 tested, 0.35% active. AID 2648;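 active means fluorescence ratio B-score, a plate-corrected score, at least three library SD, with initial intensity B-score within 5 SD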
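Assay system: CHO-K1 cells stably expressing KCNQ1. Medium: assay buffer for compound exposure, DMSO matched across wells. Timing: 37 °C overnight plating, 90-min dark dye load, 20-min compound pretreatment. Signal: kinetic FluxOR fluorescence, 10 s baseline plus 110 s post-stimulus.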
KCNK9 block: inhibitors of human KCNK9 two-pore domain potassium channel; Q9NPC2; HEK293 KCNK9, FluxOR thallium flux fluorescence; hits give low values; B-score at 10 µM; 310,000 tested, 1.2% active; AID 488922;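 active means ratio B-score over 3 SD below the library mean, with starting fluorescence within 5 SD of its mean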;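 further: negative B-score means less thallium flux so channel inhibition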
KCNK3 block: human KCNK3 channel inhibition, primary screen | B-score at 10 µM | AID 602410 | CHO-KCNK3 thallium flux, FluxOR fluorescence; hits give low values | 340,000 tested, 0.84% active;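 active means B-score under library mean minus 4 SD, starting fluorescence ratio at most library mean plus 5 SD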;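 further: more negative B-score means stronger inhibition of thallium flux through KCNK3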
KCC2 mod: KCC2 (human) Cl- transport modulation. Q9H2X9. KCC2 cells, thallium flux FluoZin-2 fluorescence. B-score of Tl+ flux slope (higher = more flux/activation; lower = inhibition) at 10 µM. 190,000 tested, 2.2% active;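 active means thallium flux slope and its plate-corrected score both differing from the plate sample mean at a set confidence after two filtering rounds, in either direction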;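 further: slope of fluorescence scaled to starting intensity during 10 to 20 s after thallium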
hERG rescue: shields human hERG channel from block by proarrhythmic agents; Q12809; CHO-hERG, FluxOR thallium flux, dofetilide IC70 present; activation (rescue from dofetilide block), less the hit threshold, % at 10 µM; 310,000 tested, 0.51% active; AID 1511;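 active means activation above the mean of controls blocked by dofetilide plus 5 SD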;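 further: thallium influx through hERG after potassium depolarization seen as dye fluorescence rise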
KCNQ1 block: inhibitors of human KCNQ1 potassium channel; CHO-K1 KCNQ1, FluxOR thallium flux fluorescence; hits give high values; P51787; B-score at 10 µM; 310,000 tested, 1.3% active;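 active means compounds whose thallium flux B-score, printed positive for inhibition, exceeds three library SD while starting fluorescence stays within three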;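 further: channel opened by potassium depolarization with thallium stimulus after 20 min compound exposure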
KCNQ1 inh valid: human KCNQ1 channel inhibition, validation assay; shares compounds with KCNQ1 block; KCNQ1 cell line, FluxOR thallium flux fluorescence; inhibition, % at 10 µM; 1,600 tested, 93% active;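 active means primary screen active, with duplicate mean exceeding buffer control mean plus 3 SD of buffer wells, cut at about 28% in these data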;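 further: 0% = buffer control ratio and 100% = XE991 inhibitor control ratio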
CHO Tl flux: KCNQ1 inhibitor counter-screen hit in parental CHO cells; shares compounds with KCNQ1 block; fluorescence ratio (Tl flux) at 10 µM; 1,600 tested, 21% active; parental CHO-K1, FluxOR thallium flux fluorescence ratio; hits give low values; zero means no signal rise above baseline;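 active means mean of duplicate thallium-flux fluorescence ratios in parental host cells more than 5 SD below the buffer control mean, cut at about 0.38 in these data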;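 further: ratio is peak minus minimum fluorescence divided by baseline fluorescence; actives read low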
KCNQ1 ephys val: human KCNQ1 inhibition validated by electrophysiology. KCNQ1-CHO cells, automated patch clamp current. shares compounds with KCNQ1 block. calls only at 10 µM. 490 tested, 20% active;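 active means KCNQ1 current drop exceeding 3 SD of negative control wells, seen in both duplicate runs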;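 further: steady state current during a 2 s step from -80 to +40 mV; negative values mean current inhibition and positive values mean potentiation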
KCNQ2 inh: selectivity of KCNQ1 inhibitors: inhibition of rat KCNQ2 channel; 1,600 tested, 71% active; AID 651746; shares compounds with KCNQ1 block; inhibition, % at 10 µM; KCNQ2 cells, FluxOR thallium flux fluorescence;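 active means mean percent inhibition of the KCNQ2 thallium signal more than 5 SD above the buffer-only control wells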;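 further: KCNQ2 expressed in CHO cells; 0% = buffer control wells and 100% = XE-991 inhibitor control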
KCNQ1-KCNE1 inh: KCNQ1 inhibitor that also blocks human KCNQ1/KCNE1 channel. 1,600 tested, 77% active. shares compounds with KCNQ1 block. inhibition, % at 10 µM. AID 652147. KCNQ1/KCNE1 cells, FluxOR thallium flux fluorescence;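 active means mean percent inhibition of duplicate wells above the buffer-only control mean plus 3 SD of those controls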;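 further: 0% = buffer only wells and 100% = XE-991 inhibitor control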
Target sequence (P51787 whole entry, looked up): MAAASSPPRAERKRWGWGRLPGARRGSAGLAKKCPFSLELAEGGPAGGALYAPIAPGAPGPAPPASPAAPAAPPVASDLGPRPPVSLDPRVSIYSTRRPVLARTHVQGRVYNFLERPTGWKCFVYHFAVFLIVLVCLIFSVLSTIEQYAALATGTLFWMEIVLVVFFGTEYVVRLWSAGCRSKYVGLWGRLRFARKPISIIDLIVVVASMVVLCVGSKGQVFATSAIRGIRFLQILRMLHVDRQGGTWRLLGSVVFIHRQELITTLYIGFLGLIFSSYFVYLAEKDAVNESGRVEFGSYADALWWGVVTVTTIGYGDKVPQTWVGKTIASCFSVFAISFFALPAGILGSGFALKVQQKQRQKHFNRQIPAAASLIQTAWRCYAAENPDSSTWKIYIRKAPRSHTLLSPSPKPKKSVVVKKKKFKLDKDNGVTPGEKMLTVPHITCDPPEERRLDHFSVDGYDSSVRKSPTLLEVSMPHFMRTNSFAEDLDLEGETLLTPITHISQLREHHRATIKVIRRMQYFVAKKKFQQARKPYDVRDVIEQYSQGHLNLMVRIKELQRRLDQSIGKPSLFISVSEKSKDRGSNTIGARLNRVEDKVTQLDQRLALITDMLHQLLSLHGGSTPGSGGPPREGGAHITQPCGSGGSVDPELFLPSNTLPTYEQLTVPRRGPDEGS
Active calls of the source: *; i = inactive; · = not tested or not shown; + = active, no number. This is a sample that favours compounds with a hit; in the whole collection about 4.1% have one here.

SMILES	KCNQ1 pot	KCNK9 block	KCNK3 block	KCC2 mod	hERG rescue	KCNQ1 block	KCNQ1 inh valid	CHO Tl flux	KCNQ2 inh	KCNQ1-KCNE1 inh	others
COc1cccc(CN2CCSCC2)c1OC	i	i	i	·	3.8	i	·	·	·	·
COc1cccc(C(=O)Nc2nc(-c3ccncc3)cs2)c1	i	i	i	-0.489	-8.0	i	·	·	·	·
COc1ccccc1N1C(=O)c2cccc3c(N(C)CCO)ccc(c23)C1=O	i	i	i	·	-20.1	7*	100.0*	0.268*	i	i
CC(C)CN=C(NS(=O)(=O)c1ccccc1)C(Cl)(Cl)Cl	i	i	i	1.19	-15.8	i	·	·	·	·
COc1ccc(CCNc2ncnc3[nH]ncc23)cc1OC	i	i	i	·	-14.3	i	·	·	·	·
OCCNc1nc(Nc2ccc(Br)cc2)nc2ccccc12	i	i	·	-0.303	-8.5	15*	0.0	0.461	78.3%*	i
Cc1ccc(S(=O)(=O)c2c(N)n(CCC(C)C)c3nc4ccccc4nc23)cc1	i	i	i	-0.696	-11.8	15*	75.0*	0.42	i	97.0%*
N#Cc1cc(-c2ccc(Cl)cc2)cnc1Sc1ccccc1	i	i	i	0.342	-11.2	i	·	·	·	·
CCCCOc1ccc(CSCCN)cc1Cl	i	i	i	0.451	-14.3	6*	68.0*	0.437	i	103.0%*
COC(=O)C(Cc1ccccc1)NC(=O)CNC(=O)c1sc2ccccc2c1Cl (stereo not given)	i	i	i	·	-3.4	i	·	·	·	·
O=C(Nc1ccccc1)Nc1nc(-c2ccc(F)c(F)c2)cs1	i	i	i	·	-6.1	6*	72.0*	0.468	83.7%*	81.5%*
COc1ccc(CN2CCC(CNS(=O)(=O)c3cccc(C(F)(F)F)c3)CC2)cc1	i	i	i	·	-8.7	i	·	·	·	·
CCOc1ccc(Nc2nc(NCC3CCCO3)c3ccccc3n2)cc1 (stereo not given)	i	i	i	·	-30.5	11*	134.5*	0.392	80.7%*	131.5%*	KCNQ1 ephys val=i
COc1cc(NC(=O)c2cccs2)c(OC)cc1NC(=O)CCn1nnc2ccccc21	i	i	i	1.24	-1.7	i	·	·	·	·
CCOC(=O)Nc1ccc2c(c1)N(C(=O)CN1CCN(C)CC1)c1ccccc1S2	i	i	i	2.22	-9.0	9*	0.0	0.453	i	57.0%*
CN(C)S(=O)(=O)c1ccc(Cl)c(NC(=O)COC(=O)CCSc2ccccc2)c1	i	i	i	-0.97	-9.1	i	·	·	·	·
O=C(NCC1CCCO1)c1ccc(NS(=O)(=O)c2cccs2)cc1 (stereo not given)	i	i	i	0.841	-16.0	i	·	·	·	·
Cn1c(N)c(C(=O)COC(=O)C2CC(=O)N(Cc3ccccc3)C2)c(=O)n(C)c1=O (stereo not given)	i	i	i	-1.89	-18.3	6*	0.0	0.454	60.3%*	i
CC1(C(=O)OCC(=O)N2c3ccccc3Sc3ccccc32)CC1(Cl)Cl (stereo not given)	i	i	i	-0.878	-2.6	7*	122.5*	0.387	103.0%*	174.0%*	KCNQ1 ephys val=i
Cc1c(Cl)cccc1NC(=S)NCCc1ccc(Cl)cc1	i	i	i	·	-8.5	15*	73.0*	0.556	79.0%*	51.0%*
O=C(OCCN1C(=O)c2cccc3c(N4CCOCC4)ccc(c23)C1=O)c1ccc(Cl)cc1	i	i	i	i	-18.6	10*	+	0.0875*	i	i
COc1ccccc1C(=O)Nc1ccccc1C(=O)NC1CCCCC1	i	i	i	·	-5.4	i	·	·	·	·
Oc1cccc(NC(=S)Nc2ccc(SC(F)F)cc2)c1	i	i	i	-1.04	-12.9	10*	68.0*	0.529	i	90.0%*
COc1cccc(NC(=O)COc2cc(O)c3c(c2)OC(C)(C)CC3=O)c1	i	i	i	·	-13.4	7*	49.0*	0.443	78.3%*	69.5%*
CC1CCCc2sc3nc(NCc4ccco4)n4ncnc4c3c21 (stereo not given)	i	i	i	0.164	-2.9	8*	101.5*	0.46	84.3%*	146.5%*	KCNQ1 ephys val=i
SMILES	KCNQ1 pot	KCNK9 block	KCNK3 block	KCC2 mod	hERG rescue	KCNQ1 block	KCNQ1 inh valid	CHO Tl flux	KCNQ2 inh	KCNQ1-KCNE1 inh	others
COc1cc(-c2cc(N)n(S(=O)(=O)c3ccc(F)cc3)n2)cc(OC)c1OC	i	i	i	-0.834	-16.8	i	·	·	·	·
CC(C)OC(=O)NCCOC(=O)Nc1cccc(Cl)c1	i	i	i	0.663	-1.9	i	·	·	·	·
COc1ccc(-c2csc(NC(=O)C3CCN(c4ncnc5sc(C)c(C)c45)CC3)n2)cc1OC	i	i	i	·	-16.3	9*	122.0*	0.406	82.7%*	103.0%*	KCNQ1 ephys val=i
Cc1csc2ncnc(NC3CCN(Cc4ccccc4)CC3)c12	i	i	i	-0.11	-17.0	8*	26.0*	0.532	i	57.0%*
COc1ccccc1OC(C)C(=O)N1CCN(Cc2ccc3c(c2)OCO3)CC1 (stereo not given)	i	i	i	·	-6.2	i	·	·	·	·
CC(C)(C)CN1CCN(Cc2nc(-c3ccc(F)cc3)cs2)CC1CCO (stereo not given)	i	i	i	·	-9.2	6*	69.5*	0.479	74.0%*	64.5%*
COc1ccc(S(=O)(=O)N(C)C[C@H]2Oc3c(NC(=O)C4CCCCC4)cccc3C(=O)N([C@H](C)CO)C[C@@H]2C)cc1	·	·	i	·	·	·	·	·	·	·
O=C1CCN(Cc2ccccc2)CCN1CCOc1ccccc1	i	i	i	·	-4.2	6*	0.0	0.508	i	i
COc1ccc(-c2cc(C(=O)N3CCN(c4ccccc4F)CC3)c3ccccc3n2)c(OC)c1	i	i	i	·	-19.1	7*	110.5*	0.394	i	176.0%*	KCNQ1 ephys val=i
C[C@H](CO)N1C[C@H](C)[C@@H](CN(C)S(=O)(=O)c2ccc(F)cc2)Oc2c(NC(=O)Cc3ccccc3)cccc2C1=O	·	·	i	·	·	·	·	·	·	·
Cc1nn(-c2ccccc2)c(/N=C/c2ccccc2O)c1-c1ccccc1	i	i	i	0.0902	-12.0	6*	119.0*	0.428	108.7%*	166.0%*	KCNQ1 ephys val=i
